From ChEMBL document CHEMBL1132431, “Synthesis and structure-activity relationships of the (alkylamino)piperidine-containing BHAP class of non-nucleoside reverse transcriptase inhibitors: effect of 3-alkylpyridine ring substitution” (J Med Chem, 1999)

What was measured:
[1] = Absolute oral bioavailability at an iv dose of 15.2 mg/kg; type: ADME, organism-based; settings: in vivo, read-out: Bioavailabiility
Procedure, shortened: (§1)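 Male Sprague–Dawley rats, fasted, dosed iv and orally in a crossover design with a 1-week washout between treatments (N = 3). Clearance, Vss and absolute oral bioavailability were taken from the iv and po legs.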

[2] = IV clearance determined at an peroral dose of 30.3 mg/kg.; type: ADME, organism-based; parameters: dose 30.3 mg/kg, route oral; settings: in vivo, po, read-out: Clearance; procedure, shortened: as §1
[3] = Apparent terminal disposition half life […] at iv dose of 15.2 mg/kg; type: ADME, organism-based; parameters: dose 15.2 mg/kg, route intravenous; settings: read-out: T1/2 beta (converted)
[4] = Apparent terminal disposition half life […] at peroral dose of 30.3 mg/kg.; type: ADME, organism-based; parameters: dose 30.3 mg/kg, route oral; settings: po, read-out: T1/2 beta (converted)
[5] = Steady state volume of distribution (VSS) determined against male Sprague-Dawley rats at an iv dose of 15.2 mg/kg; type: ADME, organism-based; parameters: dose 15.2 mg/kg, route intravenous; settings: rat, in vivo, read-out: Vss; procedure, shortened: as §1
Rattus norvegicus [6] = assay: Steady state volume of distribution (VSS) determined against male Sprague-Dawley rats at an peroral dose of 30.3 mg/kg.; type: ADME, organism-based; parameters: dose 30.3 mg/kg, route oral; settings: in vivo, po; procedure, shortened: as §1
[7] = Half life of the parent compound upon microsomal incubation in the presence of hepatic microsomal cytochrome P450.; type: ADME, Microsome; settings: liver microsomes
[8] = tested on: Human immunodeficiency virus 1; assay: (§2) Antiviral activity against L-drug-resistant viral strain HIV-1 IIIB using L-697,661 as a comparator.; type: functional, organism-based
[9] = tested on: Human immunodeficiency virus 1; assay: (§3) Antiviral activity against BHAP-resistant viral strain HIV-1 MF using Delaviridine (U-90512) as a comparator.; type: functional
[10] = biological target: Human immunodeficiency virus type 1 reverse transcriptase (Human immunodeficiency virus 1, UniProt Q72547, P236L); assay: Inhibition of Reverse transcriptase (P236L) using poly(rA)600:oligo(dT)10 as template primer.
[11] = biological target: Human immunodeficiency virus type 1 reverse transcriptase (Human immunodeficiency virus 1, UniProt Q72547); assay: Inhibition of Reverse transcriptase (Wild Type) with poly(rA)600:oligo(dT)10 template primer
Procedure, shortened: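 Recombinant wild-type HIV-1 RT was assayed for RNA-dependent DNA polymerase activity on poly(rA)600:oligo(dT)10 template:primer. Duplicate points were run at 6 drug concentrations, and IC50 was derived by nonlinear least-squares fit.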

[12] = biological target: Human immunodeficiency virus type 1 reverse transcriptase (Human immunodeficiency virus 1, UniProt Q72547, Y181C); assay: Inhibition of Reverse transcriptase (Y181C) using poly(rA)600:oligo(dT)10 as template primer.
[13] = IV clearance determined at an iv dose of 15.2 mg/kg; type: ADME, organism-based; parameters: dose 15.2 mg/kg, route intravenous; settings: in vivo; procedure, shortened: as §1
[14] = Absolute oral bioavailability at an peroral dose of 30.3 mg/kg orally.; type: ADME, organism-based; settings: in vivo, read-out: Bioavailabiility; procedure, shortened: as §1
[15] = tested on: Human immunodeficiency virus 1; assay: Antiviral activity against BHAP-resistant viral strain HIV-1 IIIB using Delaviridine (U-90512) as a comparator.; type: functional
[16] = tested on: Human immunodeficiency virus 1; assay: as §2; type: functional
[17] = IV clearance determined at an peroral dose of 30.2 mg/kg.; type: ADME, organism-based; parameters: dose 30.2 mg/kg, route oral; settings: in vivo, po, read-out: Clearance; procedure, shortened: as §1
[18] = Oral bioavailability (dose 15 mg/kg i.v.); type: ADME, organism-based; settings: eutheria, in vivo; procedure, shortened: as §1
[19] = Apparent terminal disposition half life […] at iv dose of 15 mg/kg; type: ADME, organism-based; parameters: dose 15 mg/kg, route intravenous; settings: read-out: T1/2 beta (converted)
[20] = Apparent terminal disposition half life […] at peroral dose of 30.2 mg/kg.; type: ADME, organism-based; parameters: dose 30.2 mg/kg, route oral; settings: po, read-out: T1/2 beta (converted)
[21] = Steady state volume of distribution (VSS) determined against male Sprague-Dawley rats at an iv dose of 15 mg/kg; type: ADME, organism-based; parameters: dose 15 mg/kg, route intravenous; settings: rat, in vivo, read-out: Vss; procedure, shortened: as §1
Rattus norvegicus [22] = assay: Steady state volume of distribution (VSS) determined against male Sprague-Dawley rats at an peroral dose of 30.2 mg/kg.; type: ADME, organism-based; parameters: dose 30.2 mg/kg, route oral; settings: in vivo, po; procedure, shortened: as §1
[23] = biological target: Human immunodeficiency virus type 1 reverse transcriptase (Human immunodeficiency virus 1) (UniProt Q72547); assay: Percent inhibition of Reverse transcriptase (RNA-dependent DNA polymerase activity against P236l RT) using poly(rA)600:oligo(dT)10 as template primer at 1 uM
Procedure, shortened: (§4)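 Recombinant RT (WT, P236L or Y181C) was assayed for RNA-dependent DNA polymerase activity with poly(rA)600:oligo(dT)10 as template:primer. Percent inhibition was measured with compound at a single concentration of 1 μM.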

[24] = biological target: Human immunodeficiency virus type 1 reverse transcriptase (Human immunodeficiency virus 1) (UniProt Q72547); assay: Percent inhibition of Reverse transcriptase (RNA-dependent DNA polymerase activity against Wild Type RT) using poly(rA)600:oligo(dT)10 as template primer at 1 uM; procedure, shortened: as §4
[25] = tested on: Human immunodeficiency virus type 1 reverse transcriptase (Human immunodeficiency virus 1), Q72547 [Y181C]; assay: Percent inhibition of Reverse transcriptase (RNA-dependent DNA polymerase activity against Y181C RT) using poly(rA)600:oligo(dT)10 as template primer at 1 uM; procedure, shortened: as §4
[26] = tested on: Human immunodeficiency virus 1; assay: as §3; type: functional, organism-based
[27] = Absolute oral bioavailability at an iv dose of 14 mg/kg; type: ADME, organism-based; settings: in vivo, read-out: Bioavailabiility; procedure, shortened: as §1
[28] = IV clearance determined at an peroral dose of 15 mg/kg.; type: ADME, organism-based; parameters: dose 15 mg/kg, route oral; settings: in vivo, po, read-out: Clearance
[29] = Apparent terminal disposition half life […] at iv dose of 14 mg/kg; type: ADME, organism-based; parameters: dose 14 mg/kg, route intravenous; settings: read-out: T1/2 beta (converted)
[30] = Apparent terminal disposition half life […] at peroral dose of 15 mg/kg.; type: ADME, organism-based; parameters: dose 15 mg/kg, route oral; settings: po, read-out: T1/2 beta (converted)
[31] = Steady state volume of distribution (VSS) determined against male Sprague-Dawley rats at an iv dose of 14 mg/kg; type: ADME, organism-based; parameters: dose 14 mg/kg, route intravenous; settings: rat, in vivo, read-out: Vss; procedure, shortened: as §1
[32] = Steady state volume of distribution (VSS) determined against male Sprague-Dawley rats at an peroral dose of 15 mg/kg.; type: organism-based; parameters: dose 15 mg/kg; procedure, shortened: as §1
[33] = IV clearance determined at an iv dose of 15 mg/kg; type: ADME, organism-based; parameters: dose 15 mg/kg, route intravenous; settings: in vivo
[34] = IV clearance determined at an peroral dose of 30 mg/kg.; type: ADME, organism-based; parameters: dose 30 mg/kg, route oral; settings: in vivo, po, read-out: Clearance; procedure, shortened: as §1
[35] = Absolute oral bioavailability at an peroral dose of 30 mg/kg orally; type: ADME, organism-based; settings: in vivo, read-out: Bioavailabiility; procedure, shortened: as §1
Rattus norvegicus [36] = assay: Steady state volume of distribution (VSS) determined against male Sprague-Dawley rats at an peroral dose of 30 mg/kg.; type: ADME, organism-based; parameters: dose 30 mg/kg, route oral; settings: in vivo, po; procedure, shortened: as §1
[37] = Apparent terminal disposition half life […] at peroral dose of 30 mg/kg.; type: ADME, organism-based; parameters: dose 30 mg/kg, route oral; settings: po, read-out: T1/2 beta (converted)

| SMILES | EC90 [9] | IC50 [10] | IC50 [11] | IC50 [12] | EC90 [16] | further results |
| --- | --- | --- | --- | --- | --- | --- |
| CC(C)Cc1cccnc1N(C)C1CCN(C(=O)c2cc3cc(NS(C)(=O)=O)ccc3[nH]2)CC1 | 1800 nM | 1100 nM | 510 nM | 2600 nM | – | bioavailability [1]: 64%; CL/F [2]: 45 mL/min/kg; half-life [3]: 53.4 min; half-life [4]: 53.4 min; Vd [5]: 2.73 L/kg; Vss (Rattus norvegicus [6]): 2.73 L/kg; half-life [7]: 5.9 min; EC50 [8]: > 1000 nM; clearance [13]: 45 mL/min/kg; bioavailability [14]: 64% |
| CCc1cc(NCc2nc3c(Cl)ccc(Cl)c3o2)c(O)nc1C [L-697661] | 430 nM | – | – | – | > 10000 nM | EC90 [15]: 4000 nM |
| CCN(c1ncccc1NC(C)C)C1CCN(C(=O)c2cc3cc(NS(C)(=O)=O)ccc3[nH]2)CC1 | – | 170 nM | – | – | – | – |
| CC(C)Nc1cccnc1N(C)C1CCN(C(=O)c2cc3cc(NS(C)(=O)=O)ccc3[nH]2)CC1 | – | – | – | – | 1000 nM | CL/F [17]: 44 mL/min/kg; bioavailability [18]: 4.3%; half-life [19]: 40.2 min; half-life [20]: 40.2 min; Vd [21]: 2.5 L/kg; Vss (Rattus norvegicus [22]): 2.5 L/kg |
| CCc1cccnc1N(CC)C1CCN(C(=O)c2cc3cc(NS(C)(=O)=O)ccc3[nH]2)CC1 | – | 210 nM | 98 nM | 430 nM | – | – |
| CCCc1cccnc1N(C)C1CCN(C(=O)c2cc3cc(NS(C)(=O)=O)ccc3[nH]2)CC1 | – | – | – | – | – | inhibition [23]: 40%; inhibition [24]: 84%; inhibition [25]: 25% |
| CCc1cccnc1N(C)C1CCN(C(=O)c2cc3cc(NS(C)(=O)=O)ccc3[nH]2)CC1 | – | 1100 nM | 61 nM | 2000 nM | – | – |
| CN(c1ncccc1CO)C1CCN(C(=O)c2cc3cc(NS(C)(=O)=O)ccc3[nH]2)CC1 | – | 7000 nM | – | 15000 nM | – | – |
| CCN(c1ncccc1COC)C1CCN(C(=O)c2cc3cc(NS(C)(=O)=O)ccc3[nH]2)CC1 | 770 nM | 300 nM | 140 nM | 840 nM | 1000 nM | – |
| CCN(c1ncccc1CC(C)C)C1CCN(C(=O)c2cc3cc(NS(C)(=O)=O)ccc3[nH]2)CC1 | 1000 nM | 430 nM | 410 nM | 880 nM | 100 nM | half-life [7]: 2.29 min; EC90 [15]: 50 nM |
| COCc1cccnc1N(C)C1CCN(C(=O)c2cc3cc(NS(C)(=O)=O)ccc3[nH]2)CC1 | – | 6800 nM | 140 nM | 11000 nM | – | EC50 [26]: 3000 nM; EC50 [8]: > 3000 nM |
| CC(C)Nc1cccnc1N1CCN(C(=O)c2cc3cc(NS(C)(=O)=O)ccc3[nH]2)CC1 [DELAVIRDINE] | > 10000 nM | – | – | – | – | bioavailability [27]: 64%; CL/F [28]: 13.6 mL/min/kg; half-life [29]: 60 min; half-life [30]: 60 min; Vd [31]: 1.21 L/kg; Vdss [32]: 1.21 L/kg |
| CCCc1cccnc1N(CC)C1CCN(C(=O)c2cc3cc(NS(C)(=O)=O)ccc3[nH]2)CC1 | 100 nM | 370 nM | 270 nM | 450 nM | 90 nM | clearance [33]: 67 mL/min/kg; CL/F [34]: 67 mL/min/kg; bioavailability [18]: 9.8%; bioavailability [35]: 9.8%; half-life [19]: 49.2 min; Vd [21]: 3.2 L/kg; Vss (Rattus norvegicus [36]): 3.2 L/kg; half-life [7]: 1.68 min; EC90 [15]: 40 nM; half-life [37]: 49.2 min |
| CCNc1cccnc1N(CC)C1CCN(C(=O)c2cc3cc(NS(C)(=O)=O)ccc3[nH]2)CC1 | – | 360 nM | 430 nM | 390 nM | – | – |
| COC(=O)c1cccnc1N(C)C1CCN(C(=O)c2cc3cc(NS(C)(=O)=O)ccc3[nH]2)CC1 | – | 13000 nM | 250 nM | 21000 nM | – | – |
| CCCN(c1ncccc1CC)C1CCN(C(=O)c2cc3cc(NS(C)(=O)=O)ccc3[nH]2)CC1 | – | 540 nM | 130 nM | 910 nM | – | – |
